Measured values pooled from the literature.
Compare with care: the assays were run in different laboratories.

Cc1ncsc1-c1ccc([C@H](CC(=O)N2CCN(c3ccc(C#Cc4ccc(C(=O)N5CCC(n6cc(-c7ccc8c(c7)CCN8C(=O)Cc7cccc(OC(F)(F)F)c7)c7c(N)ncnc76)CC5)cc4)cn3)CC2)NC(=O)[C@@H]2C[C@@H](O)CN2C(=O)[C@@H](NC(=O)C2(F)CC2)C(C)(C)C)cc1  AUC(0-t) (male C57BL/6 mouse, plasma; intravenous, 1 mg/kg): 7260 ng·h/mL
Cc1cc(-c2ccnc3[nH]cc(F)c23)cc(F)c1[C@@]1(O)[C@H](C)CN(C(=O)CN)C[C@@H]1C  AUC(0-t) (male CD-1 mouse, plasma; oral, 3 mg/kg): 16900 ng·h/mL
CCCC[C@@H](NC(=O)[C@@H](Cc1cn(C(=O)OC)c2ccccc12)NC(=O)[C@H](CC(C)(C)C)NC(=O)N1[C@H](C)CCC[C@@H]1C)C(=O)O  AUC(0-t) (male CD-1 mouse, plasma; intravenous, 3 mg/kg): 225 ng·h/mL
COC1=CC(c2ccc[nH]2)=N/C1=C\c1cc(Cc2ccc(OC(F)(F)F)cc2)c(C)[nH]1.Cl  AUC(0-t) (male CD-1 mouse, liver; oral, 40 mg/kg, single dose): 101000 ng·h/mL
Cc1ccc(OCC(=O)N[C@@H](Cc2c[nH]c3ccccc23)C(=O)OC(C)C)cc1  AUC(0-t) (male Sprague-Dawley mouse, plasma; intravenous, 10 mg/kg): 2460 ng·h/mL
COC1=CC(c2ccc[nH]2)=N/C1=C\c1[nH]c(Cc2ccc(OC(F)(F)F)cc2)cc1Cc1ccc(OC(F)(F)F)cc1  AUC(0-t) (male CD-1 mouse, plasma; oral, 40 mg/kg, single dose): 84100 ng·h/mL
CCOC(=O)c1c(NC(=O)CNC(C)C)sc2c1CCCCC2  AUC(0-t) (male mouse, plasma; intraperitoneal, 5 mg/kg, single dose): 300 ng·h/mL
O=C1CCC(N2Cc3cc(C4CCN(Cc5ccccc5)CC4)ccc3C2=O)C(=O)N1 (stereo not drawn)  AUC(0-t) (male CD-1 mouse, plasma; oral, 3 mg/kg): 594 ng·h/mL
C[C@@H](CN1CCC(n2c(=O)[nH]c3cc(Cl)ccc32)CC1)NC(=O)c1ccc2ccccc2c1  AUC(0-t) (male CD-1 mouse, plasma; intravenous, 1 mg/kg, single dose): 11.9 ng·h/mL
Cc1ncsc1-c1ccc([C@H](C)NC(=O)[C@@H]2C[C@@H](O)CN2C(=O)[C@@H](NC(=O)CCCCCCCCCCC(=O)NCCCn2cc(-c3ccc4c(c3)CCN4C(=O)Cc3cccc(OC(F)(F)F)c3)c3c(N)ncnc32)C(C)(C)C)cc1  AUC(0-t) (mouse, plasma; intravenous, 1 mg/kg): 835 ng·h/mL
Cc1ccc2c(c1)C(=O)[C@]1(O)CCN(c3ccc4nc(C)ccc4c3)C1=N2.Cl  AUC(0-t) (C57BL/6 mouse, plasma; subcutaneous, 2 mg/kg): 0.98 µM·h
NCc1ccc(-c2nn(Cc3ccncc3)c3ccccc23)o1  AUC(0-t) (male CD-1 mouse, plasma; oral, 10 mg/kg): 314 ng·h/mL
CN(C)C(=O)c1cc2cnc(Nc3ccc(-c4ccc5c(=O)cc(N6CCOCC6)oc5c4)cc3)nc2n1C1CCCC1.Cl  AUC(0-t) (BALB/c mouse, plasma; intravenous, 2 mg/kg): 2790 ng·h/mL
Cc1nc2ccc(OCc3ccc(C(F)(F)F)cc3)cc2[nH]1  AUC(0-t) (male BALB/c mouse, plasma; intravenous, 1 mg/kg): 3800 ng·h/mL
OCc1ccc(-c2nn(Cc3ccccc3)c3ccccc23)o1  AUC(0-t) (male CD-1 mouse, plasma; intravenous, 5 mg/kg): 1070 ng·h/mL
Cc1cc(-c2ccnc3[nH]cc(F)c23)cc(F)c1[C@@]1(O)[C@H](C)CN(C2CCS(=O)(=O)CC2)C[C@@H]1C  AUC(0-t) (male CD-1 mouse, plasma; oral, 3 mg/kg): 3220 ng·h/mL
OCc1nc2ccc(NCc3ccc(C(F)(F)F)cc3)cc2[nH]1  AUC(0-t) (male BALB/c mouse, plasma; intravenous, 1 mg/kg): 482 ng·h/mL
NCc1ccc(-c2nn(Cc3ccccc3)c3ccccc23)o1  AUC(0-t) (male CD-1 mouse, plasma; intraperitoneal, 30 mg/kg): 9120 ng·h/mL
